Reference: PubChem BioAssay AID2529 (Broad Institute, 2010)
The source made the active and inactive calls.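 The calls were made as follows: active = inhibition at 30 µM, averaged over replicates, above 50% in every run; inconclusive = inhibition above 50% in some runs but not others; inactive = inhibition at most 50% in every run.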

Test system: human washed platelets, PMA-induced P-selectin, flow cytometry
Experiment: inhibitors of PMA-stimulated platelet P-selectin exposure, confirmation, selectivity assay, cell-based, fluorescence, flow cytometry, platelets (AID 2529)
Conditions: at 30 µM, stronger effect = higher value
How it was run: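 Assay system – platelets stained for surface P-selectin · Also added – Phorbol myristate acetate (PMA) stimulus, 5 nM · Dosing – 30 µM single dose · Timing – compound pre-treatment 20 min, PMA stimulation 15 min, antibody labeling 20 min · Signal – flow cytometry, PE anti-P-selectin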

| SMILES | inhibition | inhibition (measured here: second run average inhibition) [%] |
| --- | --- | --- |
| O=C(Nc1cccc(NC(=O)c2ccccc2Cl)c1)c1ccco1 | 17% (inactive) | 8 |
| CCCC(=O)Nc1cccc(NC(=O)c2ccccc2Br)c1 | 13% (inactive) |  |
